SENP6 block: blocks the human protease SENP6. AID 2599. Recombinant SENP6 catalytic domain, aminoluciferin luminescence. actives 1.8% (n = 330,000). Q9GZR1. inhibition, % at 10 µM;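 active = inhibition above about 50% at the single tested dose, limit read from the data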;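 also: plate controls were DMSO wells with enzyme for no effect and DMSO wells lacking enzyme for full effect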
HSP90 refold inh: HSP90 refolding inhibition in rabbit reticulocyte lysate; luciferase refolding luminescence, 3 h; actives 0.91% (n = 290,000); inhibition, % at 5.6 µM;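 active = inhibition above the screen-wide mean plus 3 SD, computed separately per campaign, cut at about 16% in these data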;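 also: 0% = DMSO wells and 100% = 60 µM geldanamycin wells; inhibitors lower the luminescence because luciferase stays unfolded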
SENP7 inh: SENP7 protease inhibition; Q9BQF6; recombinant SENP7, Z-RLRGG-aminoluciferin luminescence, 40 min; inhibition, % at 5 µM; actives 1.5% (n = 330,000); AID 434973;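 active = inhibition above about 50% at the single test dose, limit read from the data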;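 also: plate controls were DMSO with enzyme for no effect and no enzyme buffer wells for full effect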
SENP8 block-1: inhibitors of human SENP8 protease. actives 1.2% (n = 330,000). inhibition, % at 10 µM. Q96LD8. purified SENP8, Z-RLRGG-aminoluciferin cleavage, luminescence. AID 2540; in the data active = inhibition above about 50%
Target sequence (Q96LD8 whole entry, looked up): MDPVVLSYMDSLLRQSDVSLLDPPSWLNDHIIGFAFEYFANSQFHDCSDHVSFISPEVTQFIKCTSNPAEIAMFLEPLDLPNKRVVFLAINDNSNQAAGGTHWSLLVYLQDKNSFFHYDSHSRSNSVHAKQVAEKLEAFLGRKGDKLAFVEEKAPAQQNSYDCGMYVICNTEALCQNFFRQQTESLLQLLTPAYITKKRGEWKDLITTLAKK
SENP8 block-2: SENP8 (human) protease inhibition; actives 0.64% (n = 360,000); inhibition, % at 20 µM; AID 602440; Q96LD8; recombinant SENP8, Nedd8 substrate fluorescence; in the data active = inhibition mostly above about 40%, no sharp cut-off; inactive = mostly below about 27%
SENP1 inh: blocks the human SENP1 SUMO protease catalytic domain; inhibition, % at 10 µM; AID 624204; Q9P0U3; recombinant SENP1 catalytic domain, CyPet-SUMO1-YPet FRET cleavage; actives 0.21% (n = 360,000);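 active = inhibition at least 30% at 10 µM, raw YFP signal under a set limit, fluorescence ratio 0.5 to 1.5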;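 also: 0% = enzyme with DMSO and 100% = no enzyme wells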
Target sequence (Q9P0U3 419-644 limits assumed): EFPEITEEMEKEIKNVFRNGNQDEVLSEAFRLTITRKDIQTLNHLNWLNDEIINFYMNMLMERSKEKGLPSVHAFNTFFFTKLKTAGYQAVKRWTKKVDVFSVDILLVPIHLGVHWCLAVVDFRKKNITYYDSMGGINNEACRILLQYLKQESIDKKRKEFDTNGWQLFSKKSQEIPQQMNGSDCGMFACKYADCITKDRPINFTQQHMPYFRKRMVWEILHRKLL
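Test system: human SENP1 catalytic domain; medium: Tris pH 8 buffer plus EDTA, NaCl, BME, BSA, NP40, catalase; incubation: 50 min reaction at room temperature; technique: FRET, CFP and YFP emission; controls: no-enzyme low control and enzyme-plus-DMSO high control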
SENP8 confirm: human SENP8 inhibition, confirmed. shares compounds with SENP7 inh. Recombinant SENP8, Z-RLRGG-aminoluciferin luminescence, 60 min. inhibition, % at 12.5 µM. actives 40% (n = 6,200). AID 488912;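 active = mean inhibition across replicates above about 50%, limit read from the data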
SENP6 conf: confirmation of human SENP6 protease inhibitors | inhibition, % at 12.5 µM | AID 488915 | shares compounds with SENP7 inh | recombinant SENP6, Z-RLRGG-aminoluciferin luminescence | actives 58% (n = 6,200)
SENP7 confirm: human SENP7 inhibition, confirmed. actives 69% (n = 6,200). shares compounds with SENP7 inh. recombinant SENP7, Z-RLRGG-aminoluciferin luminescence, 40 min. inhibition, % at 12.5 µM
Casp3 select: selectivity test for SENP inhibitors: human caspase-3 inhibition; purified caspase-3, Z-DEVD-aminoluciferin luminescence, 60 min; actives 60% (n = 6,200); inhibition, % at 12.5 µM; AID 488918; shares compounds with SENP7 inh;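 active = mean inhibition above about 50%, limit read from the data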;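 also: plate controls were enzyme with DMSO for no effect and wells without caspase-3 for full effect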
Target sequence (P42574 28-227 limits assumed): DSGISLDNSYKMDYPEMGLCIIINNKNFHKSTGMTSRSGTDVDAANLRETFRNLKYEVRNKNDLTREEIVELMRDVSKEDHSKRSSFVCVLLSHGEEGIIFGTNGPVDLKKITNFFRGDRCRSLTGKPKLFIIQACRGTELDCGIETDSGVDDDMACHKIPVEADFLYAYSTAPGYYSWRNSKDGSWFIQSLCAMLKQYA
Luc interf: interferes with luciferase luminescence in SENP counter-screen | shares compounds with SENP7 inh | Pre-incubated SENP8/Z-RLRGG-aminoluciferin, luciferase luminescence interference | inhibition, % at 12.5 µM | actives 39% (n = 6,200);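 active = mean inhibition above about 50% when retested at one dose, limit read from the data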;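 also: plate controls were DMSO wells with completed reaction for no effect and substrate without enzyme for full effect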
Active calls of the source: *; i = inactive; nt = not tested or not shown. Rows were chosen to be rich in hits. Some 2.9% of all compounds tested hit in one or more screens of this group.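 The calls were made as follows, unless noted: active = mean inhibition above about 50% in the one-dose retest (limit read from the data); inactive = the rest.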

SMILES | SENP6 block | HSP90 refold inh | SENP7 inh | SENP8 block-1 | SENP8 block-2 | SENP1 inh | SENP8 confirm | SENP6 conf | SENP7 confirm | Casp3 select | Luc interf
Cc1noc(NS(=O)(=O)c2ccc(NC(=O)c3cnc4scc(C)n4c3=O)cc2)c1C | 67* | -5 | 18 | 46 | -20 | -2 | 39 | 38 | 69* | 82* | 49
COc1ccc(C(=O)Nc2ccc(N3CCCC3)cc2)cc1 | -12 | 2 | 2 | -4 | -12 | -1 | nt | nt | nt | nt | nt
COc1ccccc1CN1C[C@@H]2C[C@@H](c3cccc(C)c3)N3CCC[C@@]23C1=O | -4 | -1 | -2 | 0 | -3 | 0 | nt | nt | nt | nt | nt
Brc1cccc(-c2cnco2)c1 | -11 | 0 | -6 | -9 | 8 | 1 | nt | nt | nt | nt | nt
CCc1ccc(NS(=O)(=O)c2c(C(=O)N3CCOCC3)c(C)n(C)c2C)cc1 | -1 | -6 | 15 | -4 | 4 | -1 | nt | nt | nt | nt | nt
O=C(Nc1nnc(S(=O)(=O)N2CCCC2)s1)c1cccc([N+](=O)[O-])c1 | 52* | -7 | 20 | 34 | 2 | 2 | 10 | 30 | 6 | 26 | 2
Cc1cccn2cc(-c3ccc(S(=O)(=O)N4CCOCC4)cc3)nc12 | 2 | 3 | 3 | -11 | -311 | 2 | nt | nt | nt | nt | nt
Cc1nc(Cl)sc1C(=O)Nc1ccc(C(C)(C)C)cc1 | -28 | 0 | 62* | 60* | 14 | 2 | 71* | 64* | 84* | 51* | 48
NS(=O)(=O)c1ccc(CCNC(=O)COC(=O)C2COc3ccccc3O2)cc1 (stereo not given) | 8 | nt | 2 | 5 | 8 | 1 | nt | nt | nt | nt | nt
CNC(C)C#Cc1ccc2oc3cccc(OC)c3c(=O)c2c1 (stereo not given) | 12 | 4 | 0 | -6 | i | 0 | nt | nt | nt | nt | nt
COc1ccc(C(=O)Nc2nnc(SCC(=O)NC3CCCC3)s2)c(OC)c1 | 64* | 11 | 63* | 37 | -47 | 0 | 15 | 12 | 12 | 18 | 4
O=C(Nc1nccs1)c1ccc2ccccc2n1 | 69* | 3 | 70* | 53* | 0 | -4 | 64* | 64* | 90* | 80* | 63*
COc1cc(Cl)c(NS(=O)(=O)c2ccc(-c3ccc(=O)[nH]n3)o2)c(OC)c1 | 9 | -4 | -10 | 1 | 6 | 4 | nt | nt | nt | nt | nt
N#CCC(=O)N/N=C/c1cc(-c2ccccc2)n(-c2ccc(Cl)cc2)c1-c1ccccc1 | 0 | 2 | 5 | 9 | nt | nt | nt | nt | nt | nt | nt
CC1(C)CC(=O)C2=C(C1)OC(N)=C([N+](=O)[O-])C2c1cccs1 (stereo not given) | 2 | 6 | 8 | -3 | 14 | 1 | nt | nt | nt | nt | nt
CCSc1nnc(NC(=O)c2cnccn2)s1 | -3 | nt | 4 | 7 | nt | nt | nt | nt | nt | nt | nt
O=c1oc(-c2cccs2)nc2sc3c(c12)CCCCC3 | 55* | -1 | 5 | 39 | 9 | -58 | 15 | 9 | 2 | 24 | 6
CCc1ccc(OCC(=O)N/N=C2\CC(=O)c3ccccc32)cc1 | 53* | -1 | 17 | 24 | 41* | 14 | 28 | 66* | 16 | 18 | 4
Cc1nn(-c2ccccc2)c(C)c1C(=O)OCC(=O)Nc1ccccc1 | 83* | nt | 81* | 75* | -1 | 2 | 77* | 76* | 94* | 83* | 74*
O=c1oc(-c2cc3ccccc3o2)nc2sc3c(c12)CCCC3 | -23 | -1 | -7 | 0 | -123 | -21 | nt | nt | nt | nt | nt
O=C(Nc1nc2ccccc2[nH]1)c1cccc(Cl)c1 | 57* | -2 | 68* | 24 | -8 | -2 | -9 | 17 | 86* | 66* | 8
CC12CCC(O)CC1=CCC1C2CCC2(C)C3=NN=CC3CC12 (stereo not given) | nt | nt | nt | nt | 18 | 2 | nt | nt | nt | nt | nt
C/C(=N/NC(=O)c1ccc(C(C)(C)C)cc1)c1ccccn1 | 5 | nt | 16 | 1 | 2 | 1 | nt | nt | nt | nt | nt
NC(=S)N/N=C/c1ccccc1[N+](=O)[O-] | 5 | 3 | 4 | 3 | 13 | 0 | nt | nt | nt | nt | nt
O=C(Nc1ccc(C(=O)N2CCOCC2)cc1)Nc1cccc(Cl)c1 | 69* | -1 | 57* | 40 | -3 | 1 | 60* | 58* | 85* | 61* | 63*
SMILES | SENP6 block | HSP90 refold inh | SENP7 inh | SENP8 block-1 | SENP8 block-2 | SENP1 inh | SENP8 confirm | SENP6 conf | SENP7 confirm | Casp3 select | Luc interf
O=C1c2ccccc2C(=O)C1c1ccc(Br)cc1 | 94* | -2 | 1 | 93* | 8 | 2 | 96* | 94* | 100* | 89* | 95*
C[C@@H]1CN([C@H](C)CO)C(=O)Cc2cc(NC(=O)Nc3ccccc3)ccc2O[C@@H]1CN(C)C(=O)Nc1ccc2c(c1)OCO2 | -28 | nt | -6 | -11 | 13 | 2 | nt | nt | nt | nt | nt
COc1cccc(NC(=O)Nc2ccc3nc(C)c(C)nc3c2)c1 | 54* | -2 | 46 | 39 | -283 | 9 | 11 | 36 | 58* | 59* | 7
O=C(/C=C/Nc1cccc([N+](=O)[O-])c1)c1cccs1 | 70* | -1 | 62* | 35 | 12 | 3 | 4 | 53* | 88* | 58* | 57*
CC1(C(=O)NS(=O)(=O)c2ccc3c(c2)CCO3)CCN1C(=O)CCC1CCCC1 (stereo not given) | nt | nt | nt | nt | 17 | 0 | nt | nt | nt | nt | nt
O=C(/C=C/Nc1ccccc1)c1ccccc1 | 100* | -1 | 96* | 93* | -60 | -26 | 90* | 96* | 101* | 96* | 54*
CCN(C(=O)COC(=O)c1cccnc1Nc1ccccc1F)C1CCS(=O)(=O)C1 (stereo not given) | 91* | 0 | 96* | 83* | 2 | 3 | 91* | 91* | 99* | 94* | 90*
COc1ccccc1C(=O)O/N=C1/CCCc2c1ccc(OC)c2[N+](=O)[O-] | -9 | 0 | 13 | -3 | 29 | -1 | nt | nt | nt | nt | nt
O=C(/C=C/c1ccc2c(c1)OCO2)c1ccc[nH]1 | 77* | 7 | 78* | 59* | -422 | -38 | 73* | 64* | 91* | 41 | 69*
COc1ccc(S(=O)(=O)Nc2cc(Sc3ncn[nH]3)c(O)cc2C)cc1 | -9 | nt | -5 | 11 | 17 | 1 | nt | nt | nt | nt | nt
O=C(NCc1cccnc1)c1ccc(-c2cccc(Cl)c2Cl)o1 | 8 | -4 | 91* | 2 | -5 | -11 | -29 | -16 | -6 | -4 | -7
Nc1ccc(N=Nc2ccc(O)cc2)c(N)n1 | nt | nt | nt | nt | -22 | 5 | nt | nt | nt | nt | nt
O=C(Nc1cccc(F)c1)c1ccc(-c2ccccc2Cl)o1 | 54* | 3 | 34 | 42 | -6 | 0 | 47 | 50 | 70* | 25 | 21
O=C(Nc1nc(-c2ccc([N+](=O)[O-])cc2)cs1)c1c(F)cccc1F | -11 | 5 | 5 | 2 | 7 | 4 | nt | nt | nt | nt | nt
